Consider 5 molecules from ChEMBL document CHEMBL4196175, “First SAR Study for Overriding NRAS Mutant Driven Acute Myeloid Leukemia” (J Med Chem, 2018).

The source made the active and inactive calls. The calls are words filed in the database; no cut-off is given here.

The target in one data set is Activated CDC42 kinase 1 (Homo sapiens, UniProt Q07912). The experiment in a line: Inhibition of ACK1 (unknown origin) by radiometric biochemical kinase assay.
The species named for a further data set is Mus musculus. Put plainly: Inhibition of ACK1/GCK in mouse BA/F3 cells assessed as reduction in NRAS-G12D mutant-mediated cell proliferation after 72 hrs by celltiter-glo assay. The data set is classed as cell-based.
Data set [1] in a line: Growth inhibition of parental human U937 cells after 72 hrs by celltiter-glo assay. The data set is classed as cell-based, U-937.
Data set [2] can be described thus: Metabolic stability in human liver microsomes assessed as compound remaining at 1 uM after 30 mins. The format is ADME, microsome. The following applies: read-out: Stability.
Data set [3] in a line: Metabolic stability in rat liver microsomes assessed as compound remaining at 1 uM after 30 mins. The following applies: read-out: Stability. The data set is classed as ADME, microsome.
In a further data set the target is T1, CYP1A2 (Homo sapiens, UniProt P05177).
T1 sequence (P05177 whole entry): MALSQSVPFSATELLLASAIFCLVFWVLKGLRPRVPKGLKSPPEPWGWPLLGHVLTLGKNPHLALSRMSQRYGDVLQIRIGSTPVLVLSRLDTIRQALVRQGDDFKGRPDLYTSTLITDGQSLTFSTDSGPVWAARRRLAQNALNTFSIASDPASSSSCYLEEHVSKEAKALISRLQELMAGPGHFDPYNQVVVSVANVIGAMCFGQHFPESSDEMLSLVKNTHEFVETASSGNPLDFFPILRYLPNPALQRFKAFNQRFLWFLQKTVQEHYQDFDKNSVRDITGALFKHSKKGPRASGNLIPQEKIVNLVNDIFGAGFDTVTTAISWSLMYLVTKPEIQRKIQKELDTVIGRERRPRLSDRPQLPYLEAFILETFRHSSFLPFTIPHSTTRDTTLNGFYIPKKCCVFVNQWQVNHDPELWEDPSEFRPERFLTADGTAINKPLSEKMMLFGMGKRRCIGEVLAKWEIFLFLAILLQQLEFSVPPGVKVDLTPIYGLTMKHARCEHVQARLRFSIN
The experiment in a line: Inhibition of CYP1A2 (unknown origin) assessed as activity remaining at 10 uM relative to control. The following applies: read-out: Activity. The format is ADME.

The target in data set [4] is Activated CDC42 kinase 1 (Mus musculus) (UniProt O54967). Put plainly: Inhibition of ACK1 in mouse BA/F3 cells harboring NRAS-G12D mutant assessed as reduction in AKT phosphorylation at S473 at 1 uM after 2 hrs by Western blot analysis. The data set is classed as cell-based. Summed up: (§1)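 Ba/F3-NRAS-G12D or OCI-AML3 cells exposed 2 h to compounds (1 µM, or a dose series in OCI-AML3); phospho-p70S6K1, phospho-AKT S473, phospho-JNK and phospho-p38 assessed by western blot, actin as loading control.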

Data set [5] deals with T2, Mitogen-activated protein kinase kinase kinase kinase 2 (Mus musculus) (UniProt Q61161).
T2 sequence (whole entry): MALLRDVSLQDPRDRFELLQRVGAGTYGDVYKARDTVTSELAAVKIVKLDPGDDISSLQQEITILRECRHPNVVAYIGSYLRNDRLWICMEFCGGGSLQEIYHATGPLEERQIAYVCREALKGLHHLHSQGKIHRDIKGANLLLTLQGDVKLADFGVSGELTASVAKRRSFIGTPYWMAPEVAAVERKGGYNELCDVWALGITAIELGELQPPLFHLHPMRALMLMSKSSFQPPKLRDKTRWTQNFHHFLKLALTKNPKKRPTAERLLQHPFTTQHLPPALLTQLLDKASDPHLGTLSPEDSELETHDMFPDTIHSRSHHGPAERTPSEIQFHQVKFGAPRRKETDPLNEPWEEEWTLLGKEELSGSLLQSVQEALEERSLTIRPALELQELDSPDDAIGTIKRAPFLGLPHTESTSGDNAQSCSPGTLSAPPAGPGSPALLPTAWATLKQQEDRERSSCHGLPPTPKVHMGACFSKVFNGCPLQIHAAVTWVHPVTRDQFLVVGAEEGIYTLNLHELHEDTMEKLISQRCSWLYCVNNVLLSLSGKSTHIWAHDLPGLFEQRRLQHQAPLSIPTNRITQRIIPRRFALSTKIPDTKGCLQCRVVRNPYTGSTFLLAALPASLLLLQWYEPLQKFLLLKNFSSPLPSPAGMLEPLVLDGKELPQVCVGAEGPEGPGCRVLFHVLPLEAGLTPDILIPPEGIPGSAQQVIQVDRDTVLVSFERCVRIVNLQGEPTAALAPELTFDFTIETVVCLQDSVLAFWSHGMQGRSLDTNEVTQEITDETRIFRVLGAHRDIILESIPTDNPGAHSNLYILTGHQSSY
Put plainly: Inhibition of GCK in mouse BA/F3 cells harboring NRAS-G12D mutant assessed as reduction in JNK phosphorylation at T183/Y185 at 1 uM after 2 hrs by Western blot analysis. The format is cell-based. Summed up:
as §1

Data set [6] concerns the target T2, Mitogen-activated protein kinase kinase kinase kinase 2 (Mus musculus). Put plainly: Inhibition of GCK in mouse BA/F3 cells harboring NRAS-G12D mutant assessed as reduction in p38 phosphorylation at Thr180/Tyr182 at 1 uM after 2 hrs by Western blot analysis. The format is cell-based. Summed up: as §1
Data set [7] has as its target T3, Mitogen-activated protein kinase kinase kinase kinase 2 (Homo sapiens) (UniProt Q12851).
T3 sequence (whole entry): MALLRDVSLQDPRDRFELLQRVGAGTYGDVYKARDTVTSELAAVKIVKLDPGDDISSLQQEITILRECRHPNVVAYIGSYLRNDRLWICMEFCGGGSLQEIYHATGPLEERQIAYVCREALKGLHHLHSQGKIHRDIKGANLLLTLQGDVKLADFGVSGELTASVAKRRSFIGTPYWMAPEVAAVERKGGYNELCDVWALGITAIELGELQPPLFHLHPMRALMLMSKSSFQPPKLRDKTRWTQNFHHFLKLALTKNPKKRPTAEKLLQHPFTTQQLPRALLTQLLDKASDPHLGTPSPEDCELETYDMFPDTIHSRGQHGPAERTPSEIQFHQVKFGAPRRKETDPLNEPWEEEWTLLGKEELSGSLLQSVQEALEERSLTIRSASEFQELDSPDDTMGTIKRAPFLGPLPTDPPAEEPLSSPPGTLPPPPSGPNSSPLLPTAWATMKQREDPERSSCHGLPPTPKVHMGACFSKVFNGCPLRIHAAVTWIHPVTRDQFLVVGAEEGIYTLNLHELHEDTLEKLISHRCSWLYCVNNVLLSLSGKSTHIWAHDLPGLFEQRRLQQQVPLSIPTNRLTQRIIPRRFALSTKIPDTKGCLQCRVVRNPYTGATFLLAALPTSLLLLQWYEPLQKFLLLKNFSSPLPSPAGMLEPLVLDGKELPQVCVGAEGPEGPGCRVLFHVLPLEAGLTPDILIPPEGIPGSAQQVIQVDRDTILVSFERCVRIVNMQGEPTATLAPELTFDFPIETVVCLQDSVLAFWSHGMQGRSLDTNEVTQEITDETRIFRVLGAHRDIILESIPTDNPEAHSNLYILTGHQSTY
Put plainly: Inhibition of GCK in human OCI-AML3 cells harboring NRAS Q61L mutant assessed as reduction in p38 phosphorylation at Thr180/Tyr182 at 1 uM after 2 hrs by Western blot analysis. The format is cell-based. Summed up:
as §1

A further data set deals with OCI-AML-3. Put plainly: Growth inhibition of ACK1/GCK knockdown human OCI-AML3 cells harboring NRAS-Q61L mutant at 0.2 uM after 72 hrs by celltiter-glo assay. The format is functional, cell-based.

Chain of Activated CDC42 kinase 1 (Mus musculus) (O54967 whole entry): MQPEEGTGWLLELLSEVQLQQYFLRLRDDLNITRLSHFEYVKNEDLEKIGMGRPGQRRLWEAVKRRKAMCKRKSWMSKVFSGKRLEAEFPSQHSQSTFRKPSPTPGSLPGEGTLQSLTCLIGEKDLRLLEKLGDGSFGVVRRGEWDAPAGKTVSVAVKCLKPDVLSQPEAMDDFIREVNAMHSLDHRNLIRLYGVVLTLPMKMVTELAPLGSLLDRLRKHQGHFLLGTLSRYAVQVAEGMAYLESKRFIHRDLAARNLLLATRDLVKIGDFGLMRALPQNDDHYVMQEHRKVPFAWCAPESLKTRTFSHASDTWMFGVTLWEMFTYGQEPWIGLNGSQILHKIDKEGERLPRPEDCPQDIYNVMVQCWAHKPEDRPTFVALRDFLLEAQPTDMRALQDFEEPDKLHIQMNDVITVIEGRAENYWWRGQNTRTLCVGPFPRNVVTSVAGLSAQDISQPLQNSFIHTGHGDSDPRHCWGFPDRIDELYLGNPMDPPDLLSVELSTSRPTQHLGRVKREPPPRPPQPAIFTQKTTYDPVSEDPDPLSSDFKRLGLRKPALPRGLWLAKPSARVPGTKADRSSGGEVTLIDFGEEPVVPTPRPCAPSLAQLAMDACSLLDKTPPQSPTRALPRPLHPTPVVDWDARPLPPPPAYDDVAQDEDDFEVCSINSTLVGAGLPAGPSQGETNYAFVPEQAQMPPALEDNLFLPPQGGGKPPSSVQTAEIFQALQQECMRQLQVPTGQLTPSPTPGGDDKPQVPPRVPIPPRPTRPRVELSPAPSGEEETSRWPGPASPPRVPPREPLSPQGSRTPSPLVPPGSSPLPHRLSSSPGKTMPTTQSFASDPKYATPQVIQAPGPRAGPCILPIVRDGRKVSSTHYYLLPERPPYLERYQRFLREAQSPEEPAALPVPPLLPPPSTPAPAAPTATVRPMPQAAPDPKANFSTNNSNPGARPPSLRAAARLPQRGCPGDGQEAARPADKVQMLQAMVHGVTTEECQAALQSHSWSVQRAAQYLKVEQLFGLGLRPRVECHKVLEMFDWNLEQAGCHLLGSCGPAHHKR
Chain of Activated CDC42 kinase 1 (Q07912 whole entry): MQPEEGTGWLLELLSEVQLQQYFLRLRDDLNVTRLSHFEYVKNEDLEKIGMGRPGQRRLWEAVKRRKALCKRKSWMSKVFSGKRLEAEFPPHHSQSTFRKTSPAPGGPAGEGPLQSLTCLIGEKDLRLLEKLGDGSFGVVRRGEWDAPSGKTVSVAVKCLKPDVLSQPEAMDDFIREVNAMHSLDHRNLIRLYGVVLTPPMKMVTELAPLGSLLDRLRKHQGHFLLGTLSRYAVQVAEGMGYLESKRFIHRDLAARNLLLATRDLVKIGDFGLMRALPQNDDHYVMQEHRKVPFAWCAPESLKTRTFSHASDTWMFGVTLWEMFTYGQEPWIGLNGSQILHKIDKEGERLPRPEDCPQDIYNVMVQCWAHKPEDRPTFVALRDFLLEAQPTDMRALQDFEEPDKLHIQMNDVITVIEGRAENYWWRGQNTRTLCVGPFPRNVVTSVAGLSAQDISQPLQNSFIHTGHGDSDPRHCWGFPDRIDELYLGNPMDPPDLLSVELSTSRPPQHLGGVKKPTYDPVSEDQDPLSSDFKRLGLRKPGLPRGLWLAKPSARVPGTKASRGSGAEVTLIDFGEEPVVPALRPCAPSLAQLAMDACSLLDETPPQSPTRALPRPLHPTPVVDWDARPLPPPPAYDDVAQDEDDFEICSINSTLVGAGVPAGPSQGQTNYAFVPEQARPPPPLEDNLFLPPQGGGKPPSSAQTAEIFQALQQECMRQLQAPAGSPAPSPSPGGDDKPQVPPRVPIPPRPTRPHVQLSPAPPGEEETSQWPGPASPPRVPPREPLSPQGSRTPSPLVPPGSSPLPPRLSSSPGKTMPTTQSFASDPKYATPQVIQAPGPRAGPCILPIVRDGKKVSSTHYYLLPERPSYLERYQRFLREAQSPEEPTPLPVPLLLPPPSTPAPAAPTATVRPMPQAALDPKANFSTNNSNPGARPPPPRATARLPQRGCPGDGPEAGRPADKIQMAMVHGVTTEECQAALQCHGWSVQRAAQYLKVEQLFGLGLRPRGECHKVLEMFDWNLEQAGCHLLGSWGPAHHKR

On Activated CDC42 kinase 1, `CCN1CCN(C(=O)c2ccc(Nc3ncc4c(n3)N(C)C(=O)N(c3cc(NC(=O)c5cccc(C(F)(F)F)c5)ccc3C)C4)cn2)CC1` registered an IC50 of 13 nM. Also, in the data set listed under Mus musculus, the GI50 was found to be 107 nM. Moreover, the GI50 at 72 h in data set [1] amounted to 6480 nM. Also, the remaining at 0.5 h, 1 µM in data set [2] is 24.6%; in [3], 38.3%. Also, the activity at 10 µM at CYP1A2 was determined as 81.8%. Further, the “reduction in AKT S473 phosphorylation (qualitative)” value (“reduction … (qualitative)” for short) in [4] was “Active”. Moreover, in data set [5], the “reduction in JNK phosphorylation (active/inactive call)” value (shortened to “reduction … (active/inactive call)”) was “Active”. Moreover, the “reduction in p38 phosphorylation (qualitative call)” value (“reduction in p38 phosphorylation” below) in data set [6] is “Active”. In data set [7], the inhibition result is “Active”. Moreover, the “growth inhibition (GI)” value in the data set with OCI-AML-3 is “Active”.

For `CC(=O)N1CCN(c2ccc(Nc3ncc4c(n3)N(C)C(=O)N(c3cc(NC(=O)c5cccc(C(F)(F)F)c5)ccc3C)C4)cn2)CC1`, half-maximal inhibition against Activated CDC42 kinase 1 (IC50) required 8 nM. The GI50 in the data set filed under Mus musculus was found to be 59 nM. Besides, the GI50 at 72 h in data set [1] came out at 2480 nM. Further, the remaining at 0.5 h, 1 µM was determined as 47.3% in data set [2] and 75.4% in [3]. Moreover, the activity at 10 µM at CYP1A2 is 87.2%. For the same molecule, the “growth inhibition (GI)” value in the data set with OCI-AML-3 was “Active”.

`Cc1ccc(Nc2ncc3c(n2)N(C)C(=O)N(c2cc(NC(=O)c4ccc(CN5CCC(N(C)C)C5)c(C(F)(F)F)c4)ccc2C)C3)cn1` (centres undefined) registered an IC50 against Activated CDC42 kinase 1 of 6 nM. Besides, the GI50 in the data set listed under Mus musculus turned out to be 23 nM. Moreover, the GI50 at 72 h in data set [1] was 1970 nM. Besides, the remaining at 0.5 h, 1 µM came out at 57.5% in [2] and 76.5% in data set [3]. In addition, the activity at 10 µM on CYP1A2 came to 67.5%. For the same molecule, the “reduction … (qualitative)” value in [4] was “Active”. In data set [5], the “reduction … (active/inactive call)” value was “Active”. The “reduction in p38 phosphorylation” value in [6] is “Active”. Further, the inhibition entry in [7] is “Active”.

In turn, `Cc1ccc(NC(=O)c2cccc(C(F)(F)F)c2)cc1N1Cc2cnc(N)nc2N(C)C1=O` came in with an IC50 against Activated CDC42 kinase 1 of 18 nM. Also, the GI50 in the data set listed under Mus musculus was 223 nM. For the same molecule, the GI50 at 72 h in data set [1] was found to be 4970 nM. Besides, the remaining at 0.5 h, 1 µM in [2] was found to be 84.4%; in [3], 81.3%. Further, the activity at 10 µM on CYP1A2 was determined as 89.2%. Besides, the “reduction … (qualitative)” value in data set [4] is “Active”. Besides, the “reduction … (active/inactive call)” value in data set [5] is “Active”. For the same molecule, the “reduction in p38 phosphorylation” value in [6] was “Active”. Besides, the inhibition entry in data set [7] was “Active”.

Consider `Cc1cc(Nc2ncc3c(n2)N(C)C(=O)N(c2cc(NC(=O)c4cccc(C(F)(F)F)c4)ccc2C)C3)n(C)n1`, for which, on Activated CDC42 kinase 1, 9 nM corresponded to half-maximal inhibition (IC50). For the same molecule, the 50% growth inhibitory concentration (GI50) in the data set filed under Mus musculus came to 129 nM. Moreover, the GI50 at 72 h in data set [1] stood at 2460 nM. Further, the remaining at 0.5 h, 1 µM came to 69.2% in data set [2] and 82.3% in data set [3]. Also, the activity at 10 µM on CYP1A2 is 88.2%. The “reduction … (qualitative)” value in data set [4] was “Active”. Besides, in [5], the “reduction … (active/inactive call)” value was “Active”. The “reduction in p38 phosphorylation” value in data set [6] is “Active”. For the same molecule, in data set [7], the inhibition result was “Active”. For the same molecule, in the data set with OCI-AML-3, the “growth inhibition (GI)” value is “Active”.
